Common to all, as to assay type: functional
The subject of experiment [1] is HT-29. As to the kind of experiment: Antiproliferative activity against human HT-29 assessed as growth inhibition after 48 hrs by SRB assay. The settings on record: HT-29, 48 h. The method in brief:
(§1)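 Cells kept in RPMI 1640 with 10% FBS, nonessential amino acids and penicillin/streptomycin, seeded and cultured overnight. Six wells fixed with 10% TCA at drug addition (T0). Compound exposure 48 h, then TCA fixation, 0.4% SRB in 1% acetic acid 10 min at room temperature, dye dissolved in 10 mM Tris base, OD 515 nm. Growth computed from T0, control and treated readings. GI50 is the concentration giving 50% growth inhibition. Doxorubicin served as positive control.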

Experiment [2] has as its system PC-3. Nature of the experiment: Antiproliferative activity against human PC3 assessed as growth inhibition after 48 hrs by SRB assay. As to conditions: PC-3, 48 h. The method in brief: as §1
Experiment [3] has as its system AGS. Nature of the experiment: Antiproliferative activity against human AGS assessed as growth inhibition after 48 hrs by SRB assay. The method in brief:
as §1

In experiment [4] the test system is A549. As to the kind of experiment: Antiproliferative activity against human A549 assessed as growth inhibition after 48 hrs by SRB assay. The settings on record: A549, 48 h. The method in brief: as §1

These results are taken from ChEMBL document CHEMBL1909614, “5-deoxyflavones with cytotoxic activity from Mimosa diplotricha” (2011).

`COc1ccc(-c2oc3c(OC)c(OC)ccc3c(=O)c2OC)cc1O` [DIPLOTRIN B]: the GI50 in experiment [1] is 7.5 µM; in experiment [2] it was 20.8 µM; in experiment [3] it was 1.7 µM; in experiment [4] it was 2.7 µM.
As to `COc1cc(O)c(-c2oc3c(OC)c(OC)ccc3c(=O)c2OC)cc1O` [DIPLOTRIN A], the 50% growth inhibitory concentration (GI50) in experiment [1], in experiment [2], in experiment [3] and in experiment [4] was over 10 µM throughout.
With `COc1cccc2c1C(=O)c1c(O)c3c(c(O)c1C2=O)C[C@@](O)(C(=O)CO)C[C@@H]3O[C@H]1C[C@H](N)[C@H](O)[C@H](C)O1` [DOXORUBICIN], the concentration for 50% growth inhibition (GI50) in experiment [1] was 0.12 µM; in experiment [2], 0.09 µM; in experiment [3], 0.01 µM; in experiment [4] it was 0.27 µM.
Take `COc1ccc2c(=O)cc(-c3cc(OC)c(OC)cc3O)oc2c1` [DIPLOTRIN C]: the 50% growth inhibitory concentration (GI50) in experiment [1], in experiment [2], in experiment [3] and in experiment [4] was over 10 µM in each case.
For `COc1ccc2c(c1O)COc1c-2oc2c(OC)c(OC)ccc2c1=O`, the GI50 in experiment [1], in experiment [2], in experiment [3] and in experiment [4] was over 10 µM in each case.
Consider `COc1cc([C@H]2Oc3cc(-c4cc(=O)c5c(O)cc(O)cc5o4)ccc3O[C@@H]2CO)cc(OC)c1O`, for which the GI50 in experiment [1] was 4.1 µM; in experiment [2], 2.3 µM; in experiment [3] it was 24.8 µM; in experiment [4], 20.3 µM.
